Values after ≈ are worked out from the molar mass of the structure shown. Active and inactive are the calls of the source. Unless noted, no cut-off for these calls is given here.
Columns and labels:
Streptococcus pneumoniae [1] = experiment: Bactericidal activity against Streptococcus pneumoniae ATCC 49619 assessed as reduction in CFU at 1 to 4 times MIC90 incubated for 24 hrs; format: functional; conditions: ATCC 49619, 24 h, read-out: MBC99.9
Salmonella enteritidis [2] = experiment: Antibacterial activity against Salmonella enteritidis ATCC 13076 incubated for 24 hrs by serial broth microdilution method; format: functional
Method in brief: (§1)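 Log-phase cultures from four colonies grown overnight at 37 °C, inoculated at ~5×10^5 cells/mL in cation-adjusted Mueller–Hinton broth with serially diluted compound. Grown 24 h at 37 °C, then OD600 read. MIC50/MIC90 are the concentrations giving 50%/90% growth inhibition relative to drug-free controls. Two independent experiments in duplicate.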

Streptococcus pneumoniae [3] = experiment: Antibacterial activity against Streptococcus pneumoniae ATCC 49619 incubated for 24 hrs by serial broth microdilution method; format: functional; conditions: ATCC 49619, 24 h
Method in brief: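 Cultured in MH medium plus 3% defibrinated sheep blood at 37 °C, 5% CO2. Log-phase inoculum ~5×10^5 cells/mL was exposed to serial compound dilutions for 24 h. MIC50/MIC90 are relative to drug-free controls. Two independent experiments in duplicate.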

Streptococcus pneumoniae [4] = experiment: Antibacterial activity against Streptococcus pneumoniae ATCC 49619 at 100 uM incubated for 24 hrs; format: functional, organism-based
Method in brief: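 Single 100 μM screen in MH medium with 3% defibrinated sheep blood at 37 °C under 5% CO2, ~5×10^5 cells/mL, 24 h.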

[5] = test system: Mycobacterium tuberculosis; experiment: Bactericidal activity against Mycobacterium tuberculosis H37Rv assessed as reduction in CFU at 1 to 4 times MIC90 incubated for 7 days; format: functional; conditions: 168 h, read-out: MBC99.9
Method in brief: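 Then plated on complete 7H10 agar for CFU. Inoculum plated at time zero. MBC99.9 is a 1000-fold CFU reduction versus the time-zero inoculum.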

Staphylococcus aureus [6] = experiment: Antibacterial activity against methicillin-resistant Staphylococcus aureus ATCC 43300 at 100 uM incubated for 24 hrs; format: functional, organism-based
Method in brief: (§2)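 Single-concentration growth screen: 100 μM test compound with log-phase bacteria at about 5×10^5 cells/mL. Incubation 24 h at 37 °C. Growth read by OD600 and given as percent of untreated control. MRSA was grown in cation-adjusted Mueller–Hinton broth. M. smegmatis was grown in complete Middlebrook 7H9. Ampicillin and kanamycin served as positive controls.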

Pseudomonas aeruginosa [7] = experiment: Antibacterial activity against Pseudomonas aeruginosa PA14 incubated for 24 hrs by serial broth microdilution method; format: functional, organism-based; method in brief: as §1
Klebsiella pneumoniae [8] = experiment: Bactericidal activity against Klebsiella pneumoniae ATCC 13883 assessed as reduction in CFU at 1 to 4 times MIC90 incubated for 24 hrs; format: functional, organism-based
Enterococcus faecalis [9] = experiment: Bactericidal activity against Enterococcus faecalis ATCC 51299 assessed as reduction in CFU at 1 to 4 times MIC90 incubated for 24 hrs; format: functional, organism-based
[10] = test system: Mycobacterium tuberculosis; experiment: Antibacterial activity against Mycobacterium tuberculosis ATCC 27294 at 100 uM incubated for 7 days; format: functional, organism-based
[11] = test system: Mycolicibacterium smegmatis; experiment: Antibacterial activity against Mycolicibacterium smegmatis MC2 155 incubated for 24 hrs by serial broth microdilution method; format: functional; conditions: MC2 155, 24 h
Method in brief: (§3)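 Growth read by OD600. MRSA in cation-adjusted Mueller–Hinton broth, M. smegmatis in complete 7H9. MIC50 and MIC90 are 50% and 90% growth inhibition versus drug-free controls. Two independent experiments, each in duplicate.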

[12] = target: T1, tRNA (guanine-N(1)-)-methyltransferase (Pseudomonas aeruginosa (strain ATCC 15692 / DSM 22644 / CIP 104116 / JCM14847 / LMG 12228 / 1C / PRS 101 / PAO1), UniProt Q9HXQ1); experiment: Inhibition of Pseudomonas aeruginosa tRNA (guanine(37)-N1)-methyltransferase (Leu5 to Asp25 residues) expressed in Escherichia coli BL21 (DE3) Rosetta T1R cells assessed as reduction in S-adenosyl-L-homocysteine production preincubated for 15 mins followed by 1.5 uM of tRNALeu(CAG) substrate and SAM addition and measured after 45 mins by MTase-Glo assay
T1 sequence (Q9HXQ1 whole entry): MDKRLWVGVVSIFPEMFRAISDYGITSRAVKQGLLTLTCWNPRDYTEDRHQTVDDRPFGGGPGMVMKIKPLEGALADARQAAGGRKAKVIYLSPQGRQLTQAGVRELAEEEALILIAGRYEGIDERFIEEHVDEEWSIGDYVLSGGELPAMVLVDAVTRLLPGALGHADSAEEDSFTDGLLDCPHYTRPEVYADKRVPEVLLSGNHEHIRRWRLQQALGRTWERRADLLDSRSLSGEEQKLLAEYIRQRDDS
Method in brief: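 MTase-Glo luminescence assay. 8 nM TrmD preincubated 15 min at ambient temperature with serially diluted inhibitor (0–500 μM) in 50 mM Tris-HCl pH 8.0, 80 mM NaCl, 1 mM MgCl2, 0.5 mM DTT, 0.01% Triton X-100. Reaction with 2 μM SAM and tRNALeu(CAG), 45 min at 37 °C. Detection 30 min in the dark, SAH read against a standard curve. IC50 by nonlinear regression. Two independent experiments in duplicate.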

Erythrocyte = experiment: Hemolytic activity in human RBC at 100 uM measured after 1 hr; format: ADME, cell-based
Method in brief: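 Fresh human RBCs were PBS-washed and resuspended to OD600 24, then mixed 1:1 by volume with compound serially diluted in PBS. Incubated 1 h at 37 °C without shaking and centrifuged at 1000g for 15 min. Triton X-100 served as positive control. Run in triplicate.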

[13] = test system: Mycolicibacterium smegmatis; experiment: Antibacterial activity against Mycolicibacterium smegmatis MC2 155 at 100 uM incubated for 24 hrs; format: functional, organism-based; method in brief: as §2
Escherichia coli [14] = experiment: Antibacterial activity against Escherichia coli BW25113 incubated for 24 hrs by serial broth microdilution method; format: functional, organism-based; method in brief: as §1
Staphylococcus aureus [15] = experiment: Antibacterial activity against methicillin-resistant Staphylococcus aureus ATCC 43300 incubated for 24 hrs by serial broth microdilution method; format: functional; conditions: ATCC 43300, 24 h; method in brief: as §3
Klebsiella pneumoniae [16] = experiment: Antibacterial activity against Klebsiella pneumoniae ATCC 13883 incubated for 24 hrs by serial broth microdilution method; format: functional, organism-based; method in brief: as §1
[17] = test system: Mycolicibacterium smegmatis; experiment: Bactericidal activity against Mycolicibacterium smegmatis MC2 155 assessed as reduction in CFU at 1 to 4 times MIC90 incubated for 24 hrs; format: functional; conditions: MC2 155, 24 h, read-out: MBC99.9
Enterococcus faecalis [18] = experiment: Antibacterial activity against Enterococcus faecalis ATCC 51299 at 100 uM incubated for 24 hrs; format: functional, organism-based
Method in brief: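 Single-concentration screen in brain heart infusion broth. Log-phase cells at ~5×10^5 cells/mL were grown with 100 μM compound for 24 h at 37 °C. Growth was read as OD600 and expressed as a percentage of untreated wells. DMSO and blank controls were included.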

Staphylococcus aureus [19] = experiment: Bactericidal activity against methicillin-resistant Staphylococcus aureus ATCC 43300 assessed as reduction in CFU at 1 to 4 times MIC90 incubated for 24 hrs; format: functional; conditions: ATCC 43300, 24 h, read-out: MBC99.9
Enterococcus faecalis [20] = experiment: Antibacterial activity against Enterococcus faecalis ATCC 51299 incubated for 24 hrs by serial broth microdilution method; format: functional, organism-based
Method in brief: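 Broth microdilution in brain heart infusion broth, ~5×10^5 cells/mL log-phase inoculum, serial compound dilutions, 24 h at 37 °C, OD600 read-out. MIC50/MIC90 are the concentrations giving 50%/90% growth inhibition relative to drug-free controls. Two independent experiments in duplicate.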

Acinetobacter baumannii [21] = experiment: Bactericidal activity against Acinetobacter baumannii ATCC 17961 assessed as reduction in CFU at 1 to 4 times MIC90 incubated for 24 hrs; format: functional; conditions: ATCC 17961, 24 h, read-out: MBC99.9
Salmonella enteritidis [22] = experiment: Bactericidal activity against Salmonella enteritidis ATCC 13076 assessed as reduction in CFU at 1 to 4 times MIC90 incubated for 24 hrs; format: functional
Acinetobacter baumannii [23] = experiment: Antibacterial activity against Acinetobacter baumannii ATCC 17961 incubated for 24 hrs by serial broth microdilution method; format: functional; conditions: ATCC 17961, 24 h; method in brief: as §1
[24] = test system: Mycobacterium tuberculosis; experiment: Antibacterial activity against Mycobacterium tuberculosis ATCC 27294 incubated for 7 days by broth dilution method; format: functional; conditions: ATCC 27294, 168 h
Method in brief: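 M. tuberculosis ATCC 27294 in complete 7H9 with 0.05% Tween 80, 0.5% glycerol and 10% ADC. Mid-log cells adjusted to OD600 0.1 and added 1:1 to 2-fold serial compound dilutions (highest 100 μM). Incubated 7 d at 37 °C with shaking at 80 rpm, then OD600 read. Isoniazid positive control. MIC50/MIC90 versus drug-free controls. Biological duplicates.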

Escherichia coli [25] = experiment: Bactericidal activity against Escherichia coli BW25113 assessed as reduction in CFU at 1 to 4 times MIC90 incubated for 24 hrs; format: functional, organism-based
Pseudomonas aeruginosa [26] = experiment: Bactericidal activity against Pseudomonas aeruginosa PA14 assessed as reduction in CFU at 1 to 4 times MIC90 incubated for 24 hrs; format: functional, organism-based
[27] = Salmonella enterica subsp. enterica serovar Enteritidis
[28] = Salmonella enterica, ATCC 13076, 24 h

Row | Compound | MBC (Streptococcus pneumoniae [1]) | MIC50 (Streptococcus pneumoniae [3]) | MIC90 (Streptococcus pneumoniae [3]) | Activity (Streptococcus pneumoniae [4]) | Activity (Staphylococcus aureus [6]) | MIC50 (Pseudomonas aeruginosa [7]) | MIC90 (Pseudomonas aeruginosa [7]) | MBC99.9 (Klebsiella pneumoniae [8]) | MBC99.9 (Enterococcus faecalis [9]) | Activity [10] | MIC50 [11] | MIC90 [11] | IC50 [12] | Activity [13] | MIC50 (Escherichia coli [14]) | MIC90 (Escherichia coli [14]) | MIC50 (Staphylococcus aureus [15]) | MIC90 (Staphylococcus aureus [15]) | MIC50 (Klebsiella pneumoniae [16]) | MIC90 (Klebsiella pneumoniae [16]) | further results
1 | CCCCCCCCCCNCc1ccc(CNC(=O)c2csc3nc[nH]c(=O)c23)cc1 | > 100 µM | 34 µM (≈ 15.5 µg/mL) | 56 µM (≈ 25.5 µg/mL) | Active | Active | inactive | inactive | inactive | inactive | Active | 13 µM (≈ 5.91 µg/mL) | 18 µM (≈ 8.18 µg/mL) | 25 nM | Active | inactive | inactive | 6 µM (≈ 2.73 µg/mL) | 8.5 µM (≈ 3.86 µg/mL) | inactive | inactive | MIC50 (Salmonella enteritidis [2]; [27]): inactive; MIC90 (Salmonella enteritidis [2]; [27]): inactive; MBC [5]: 75 µM (≈ 34.1 µg/mL); Activity (Erythrocyte): Non-Toxic; MBC [17]: 36 µM (≈ 16.4 µg/mL); Activity (Enterococcus faecalis [18]): Active; MBC (Staphylococcus aureus [19]): 34 µM (≈ 15.5 µg/mL); MIC50 (Enterococcus faecalis [20]): inactive; MIC90 (Enterococcus faecalis [20]): inactive; MBC (Acinetobacter baumannii [21]): > 100 µM; MBC99.9 (Salmonella enteritidis [22]; [27]): inactive; MIC50 (Acinetobacter baumannii [23]): > 100 µM; MIC90 (Acinetobacter baumannii [23]): > 100 µM; MIC50 [24]: 22 µM (≈ 10 µg/mL); MIC90 [24]: 43 µM (≈ 19.5 µg/mL); MBC99.9 (Escherichia coli [25]): inactive; MBC99.9 (Pseudomonas aeruginosa [26]): inactive
2 | CCCCCCCCCCCCNCc1ccc(CNC(=O)c2csc3nc[nH]c(=O)c23)cc1 | > 100 µM | 62 µM (≈ 29.9 µg/mL) | 74 µM (≈ 35.7 µg/mL) | Active | Active | inactive | inactive | inactive | inactive | Active | 17 µM (≈ 8.21 µg/mL) | 23 µM (≈ 11.1 µg/mL) | 380 nM | Active | inactive | inactive | 5 µM (≈ 2.41 µg/mL) | 8.5 µM (≈ 4.1 µg/mL) | inactive | inactive | MIC50 (Salmonella enteritidis [2]; [28]): > 100 µM; MIC90 (Salmonella enteritidis [2]; [28]): > 100 µM; MBC [17]: 69 µM (≈ 33.3 µg/mL); Activity (Enterococcus faecalis [18]): Active; MBC (Staphylococcus aureus [19]): 34 µM (≈ 16.4 µg/mL); MIC50 (Enterococcus faecalis [20]): inactive; MIC90 (Enterococcus faecalis [20]): inactive; MBC (Acinetobacter baumannii [21]): > 100 µM; MBC (Salmonella enteritidis [22]; Salmonella enterica, ATCC 13076, 24 h, read-out: MBC99.9): > 100 µM; MIC50 (Acinetobacter baumannii [23]): 75 µM (≈ 36.2 µg/mL); MIC90 (Acinetobacter baumannii [23]): 99 µM (≈ 47.8 µg/mL); MIC50 [24]: 44 µM (≈ 21.2 µg/mL); MIC90 [24]: 88 µM (≈ 42.5 µg/mL); MBC99.9 (Escherichia coli [25]): inactive; MBC99.9 (Pseudomonas aeruginosa [26]): inactive

From ChEMBL document CHEMBL4373727, “Thienopyrimidinone Derivatives That Inhibit Bacterial tRNA (Guanine37-N1)-Methyltransferase (TrmD) by Restructuring the Active Site with a Tyrosine-Flipping Mechanism” (J Med Chem, 2019)
